Assays:
[1] = Stability in human plasma assessed as compound remaining at 50 uM at 37 degC after 60 mins by LC-MS/MS method; assay type: ADME, cell-free; details: read-out: Stability
Outline: (§1)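 Prodrugs were incubated in rat or human plasma for 60 min. Disappearance of prodrug and concomitant appearance of ertapenem were followed by LC-MS/MS, and in selected cases monoesters from partial hydrolysis were also monitored. Ertapenem itself was incubated the same way as a control.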

[2] = Stability in pH 2.0 simulated gastric fluid assessed as compound degradation to beta-lactam ring open products at 1 uM after 60 mins by LC-MS/MS method; assay type: ADME; details: read-out: Drug degradation
Outline: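 Incubation was in simulated gastric fluid (SGF, pH 2.0) for 60 min, with loss to the β-lactam ring-opened product measured by LC-MS/MS.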

[3] = Stability in pH 6.5 simulated gastrointestinal fluid assessed as compound remaining at 50 uM after 3 hrs by LC-MS/MS method; assay type: ADME; details: read-out: Stability
Outline: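 Compounds at 50 μM were incubated in fasted-state simulated intestinal fluid (FaSSIF, pH 6.5) for over 3 h. Percent remaining was determined by LC-MS/MS.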

[4] = Stability in pH 7.4 phosphate buffer assessed as compound remaining at 50 uM after 3 hrs by LC-MS/MS method; assay type: physicochemical; details: read-out: Stability
Canis familiaris [5] = assay: (§2) AUC (0 to 8 hrs) in fasted Beagle dog at 10 mg/kg dosed through intraduodenal route by LC-MS/MS method; assay type: ADME, organism-based, Canis lupus familiaris, Plasma; set-up: time < 8 hr, dose 10 mg/kg, route intraduodenal; details: in vivo, other, 8 h
Outline: (§3)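 Prodrugs were given intraduodenally to bypass stomach acid. Plasma was sampled at intervals over 8 h, and parent prodrug, the two monoester metabolites and ertapenem were quantified by LC-MS/MS. The lower limit of quantitation was 5 nM. AUC(0–8) was used, and it differed from AUC(0–∞) by ±20%. Vehicles were 30% Captisol or 0.5% methylcellulose, as solution or suspension depending on compound.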

Canis familiaris [6] = assay: AUC (0 to 8 hrs) in fasted Beagle dog assessed as ertapenem level at 10 mg/kg dosed through intraduodenal route by LC-MS/MS method; assay type: ADME, organism-based, Canis lupus familiaris, Plasma; set-up: time < 8 hr, dose 10 mg/kg, route intraduodenal; details: in vivo, other; outline: as §3
Canis familiaris [7] = assay: Oral bioavailability in fasted Beagle dog assessed as ertapenem level at 10 mg/kg dosed through intraduodenal route by LC-MS/MS method; assay type: ADME, organism-based, Canis lupus familiaris; details: in vivo
Outline: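 After intraduodenal dosing, plasma over 8 h was analysed by LC-MS/MS. Bioavailability was calculated as dose-normalized AUC of ertapenem formed from the prodrug divided by dose-normalized AUC of ertapenem dosed iv. Vehicle was 30% Captisol or 0.5% methylcellulose.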

Canis familiaris [8] = assay: Oral bioavailability in fasted Beagle dog assessed as assessed as ertapenem and monoetser metabolites level at 10 mg/kg dosed through intraduodenal route by LC-MS/MS method; assay type: ADME, organism-based, Canis lupus familiaris; details: in vivo
Outline: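 Total absorption followed intraduodenal dosing with LC-MS/MS of plasma over 8 h. It was calculated as the combined dose-normalized AUC of circulating parent prodrug, ertapenem and two monoesters, divided by dose-normalized AUC of ertapenem given iv. Vehicle was 30% Captisol or 0.5% methylcellulose.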

[9] = Stability in rat plasma assessed as compound remaining at 50 uM at 37 degC after 60 mins by LC-MS/MS method; assay type: ADME, cell-free; details: read-out: Stability; outline: as §1
Canis familiaris [10] = assay: AUC (0 to 8 hrs) in fasted Beagle dog assessed as 8-OH, C-3 ester level at 10 mg/kg dosed through intraduodenal route by LC-MS/MS method; assay type: ADME, organism-based, Canis lupus familiaris, Plasma; set-up: time < 8 hr, dose 10 mg/kg, route intraduodenal; details: in vivo, other; outline: as §3
[11] = as §2; assay type: ADME, organism-based, Canis lupus familiaris, Plasma; set-up: time < 8 hr, dose 10 mg/kg, route intraduodenal; details: Beagle, plasma; outline: as §3
Canis familiaris [12] = assay: AUC (0 to 8 hrs) in fasted Beagle dog assessed as 8-OH, benzoate ester level at 10 mg/kg dosed through intraduodenal route by LC-MS/MS method; assay type: ADME, organism-based, Canis lupus familiaris, Plasma; set-up: time < 8 hr, dose 10 mg/kg, route intraduodenal; details: in vivo, other; outline: as §3

remaining at 1 h, 50 µM [1] [%] | degraded at 1 h, 1 µM [2] [%] | remaining at 3 h, 50 µM [3] [%] | remaining at 3 h, 50 µM [4] [%] | AUC (Canis familiaris [5]) [µM·h] | AUC (Canis familiaris [6]) [µM·h] | F (Canis familiaris [7]) [%] | F (Canis familiaris [8]) [%] | remaining at 1 h, 50 µM [9] [%] | AUC (Canis familiaris [5]; BLD = below limit of detection) | AUC (Canis familiaris [10]; BLD = below limit of detection) | AUC(0-t) at 8 h [11] [µM·h] | AUC (Canis familiaris [10]) [µM·h] | AUC (Canis familiaris [12]) [µM·h] | AUC (Canis familiaris [6]; BLD = below limit of detection) | F (Canis familiaris [7]; BLD = below limit of detection) | SMILES
34 | > 25 | > 95 | > 95 | 0.1 | 0.4 | 0.5 | 0.7 | – | – | – | – | – | – | – | – | C[C@@H](O)[C@H]1C(=O)N2C3=C(S[C@@H]4CN[C@@H](C4)C(=O)Nc4cccc(c4)C(=O)OCCCOC3=O)[C@H](C)[C@H]12
21 | > 25 | > 95 | > 95 | – | – | – | – | 0 | – | – | – | – | – | – | – | C[C@@H](O)[C@H]1C(=O)N2C3=C(S[C@@H]4CN[C@@H](C4)C(=O)Nc4cccc(c4)C(=O)OC/C=C\COC3=O)[C@H](C)[C@H]12
0 | > 25 | > 95 | > 95 | – | 0.7 | 1 | 1 | 0 | BLD | – | – | – | – | – | – | C[C@@H](O)[C@H]1C(=O)N2C3=C(S[C@@H]4CN[C@@H](C4)C(=O)Nc4cccc(c4)C(=O)OCc4oc(=O)oc4COC3=O)[C@H](C)[C@H]12
20 | > 25 | > 95 | > 95 | – | – | – | – | 0 | – | – | – | – | – | – | – | Cc1oc(=O)oc1COC(=O)N1C[C@@H]2C[C@H]1C(=O)Nc1cccc(c1)C(=O)OC/C=C\COC(=O)C1=C(S2)[C@H](C)[C@@H]2[C@@H]([C@@H](C)O)C(=O)N12
17 | > 25 | > 95 | > 95 | – | – | – | – | 0 | – | – | – | – | – | – | – | Cc1oc(=O)oc1COC(=O)N1C[C@@H]2C[C@H]1C(=O)Nc1cccc(c1)C(=O)OC/C=C/COC(=O)C1=C(S2)[C@H](C)[C@@H]2[C@@H]([C@@H](C)O)C(=O)N12
0 | > 25 | > 95 | > 95 | – | – | – | – | 0 | – | – | – | – | – | – | – | Cc1oc(=O)oc1COC(=O)N1C[C@@H]2C[C@H]1C(=O)Nc1cccc(c1)C(=O)OCc1oc(=O)oc1COC(=O)C1=C(S2)[C@H](C)[C@@H]2[C@@H]([C@@H](C)O)C(=O)N12
60 | > 25 | > 95 | > 95 | – | – | – | – | 0 | – | – | – | – | – | – | – | C[C@@H](O)[C@H]1C(=O)N2C3=C(S[C@@H]4CN[C@@H](C4)C(=O)Nc4cccc(c4)C(=O)OCOCOC3=O)[C@H](C)[C@H]12
30 | > 25 | > 95 | > 95 | – | 10.1 | 13.4 | 16 | 0 | – | – | 0.1 | – | – | – | – | CC(=O)O[C@H](C)[C@H]1C(=O)N2C3=C(S[C@@H]4CN[C@@H](C4)C(=O)Nc4cccc(c4)C(=O)OCOCOC3=O)[C@H](C)[C@H]12
9 | > 25 | > 95 | > 95 | – | 3.4 | 6.4 | 14.4 | 0 | BLD | – | – | 0.7 | 3.1 | – | – | CCOC(=O)C1=C(S[C@H]2C[C@@H](C(=O)Nc3cccc(C(=O)OCC)c3)N(C(=O)OCc3oc(=O)oc3C)C2)[C@H](C)[C@@H]2[C@@H]([C@@H](C)O)C(=O)N12

The remaining lines, values behind:

SMILES | remaining at 1 h, 50 µM [1] [%] | degraded at 1 h, 1 µM [2] [%] | remaining at 3 h, 50 µM [3] [%] | remaining at 3 h, 50 µM [4] [%] | AUC (Canis familiaris [5]) [µM·h] | AUC (Canis familiaris [6]) [µM·h] | F (Canis familiaris [7]) [%] | F (Canis familiaris [8]) [%] | remaining at 1 h, 50 µM [9] [%] | AUC (Canis familiaris [5]; BLD = below limit of detection) | AUC (Canis familiaris [10]; BLD = below limit of detection) | AUC(0-t) at 8 h [11] [µM·h] | AUC (Canis familiaris [10]) [µM·h] | AUC (Canis familiaris [12]) [µM·h] | AUC (Canis familiaris [6]; BLD = below limit of detection) | F (Canis familiaris [7]; BLD = below limit of detection)
CCC(=O)OCOC(=O)C1=C(S[C@@H]2CN[C@H](C(=O)Nc3cccc(C(=O)OCOC(=O)CC)c3)C2)[C@H](C)[C@@H]2[C@@H]([C@@H](C)O)C(=O)N12 | 0 | > 25 | > 95 | > 95 | – | 1.6 | 2.9 | 2.9 | 0 | BLD | BLD | – | – | – | – | –
COC(=O)C1=C(S[C@@H]2CN[C@H](C(=O)Nc3cccc(C(=O)OC)c3)C2)[C@H](C)[C@@H]2[C@@H]([C@@H](C)O)C(=O)N12 | 0 | > 25 | > 95 | > 95 | – | 12 | 14.3 | 24.2 | 0 | – | – | 0.8 | 3.9 | 3.6 | – | –
CCCOC(=O)C1=C(S[C@@H]2CN[C@H](C(=O)Nc3cccc(C(=O)OCCC)c3)C2)[C@H](C)[C@@H]2[C@@H]([C@@H](C)O)C(=O)N12 | 7 | > 25 | > 95 | > 95 | – | 7.3 | 9.8 | 11 | 0 | – | – | 1 | – | – | – | –
CCCCOC(=O)C1=C(S[C@@H]2CN[C@H](C(=O)Nc3cccc(C(=O)OCCCC)c3)C2)[C@H](C)[C@@H]2[C@@H]([C@@H](C)O)C(=O)N12 | 1 | > 25 | > 95 | > 95 | – | 9.4 | 13.1 | 16.9 | 2 | – | – | 2.8 | – | – | – | –
CCCCCCCCOC(=O)C1=C(S[C@@H]2CN[C@H](C(=O)Nc3cccc(C(=O)OCCCCCCCC)c3)C2)[C@H](C)[C@@H]2[C@@H]([C@@H](C)O)C(=O)N12 | 80 | > 25 | > 95 | > 95 | – | – | – | 1.1 | 4 | – | – | 0.6 | – | – | BLD | BLD
CCOC(=O)C1=C(S[C@@H]2CN[C@H](C(=O)Nc3cccc(C(=O)OCC)c3)C2)[C@H](C)[C@@H]2[C@@H]([C@@H](C)OC(C)=O)C(=O)N12 | 37 | > 25 | > 95 | > 95 | – | 11.3 | 15.4 | 23.3 | 0 | – | – | < 0.1 | 1.8 | 2.2 | – | –
CCOC(=O)C1=C(S[C@@H]2CN[C@H](C(=O)Nc3cccc(C(=O)OCC)c3)C2)[C@H](C)[C@@H]2[C@@H]([C@@H](C)OC(=O)CC)C(=O)N12 | 22 | > 25 | > 95 | > 95 | – | 9.1 | 12.6 | 20.2 | 0 | BLD | – | – | 1.3 | 1.6 | – | –
CCOC(=O)C1=C(S[C@@H]2CN[C@H](C(=O)Nc3cccc(C(=O)OCC)c3)C2)[C@H](C)[C@@H]2[C@@H]([C@@H](C)OC(=O)[C@@H](N)C(C)C)C(=O)N12 | 38 | > 25 | > 95 | > 95 | – | 6.5 | 9.7 | 14.9 | 0 | BLD | – | – | 0.9 | 1 | – | –

Reference: ChEMBL document CHEMBL3351346, “Design, synthesis, structure-function relationship, bioconversion, and pharmacokinetic evaluation of ertapenem prodrugs” (J Med Chem, 2014)
